Source: publication PMC6172447 (iScience, 2018)
Values belong to the compound of their own block, whether it stands above or below them.

Assays:
[1] = test system: U2OS cells stably expressing EGFP-DFCP1; assay: Omegasome formation, EGFP-DFCP1 puncta by live-cell fluorescent microscopy; type: cell-based, human
How it was run: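 U2OS cells stably expressing EGFP-DFCP1 were given vehicle or 100 nM AZD8055, with or without 5 μM test compound, for 2.5 hr. They were imaged live by fluorescence microscopy in the green FITC channel. EGFP-DFCP1 objects per cell were counted in 20–25 cells per condition. Mean ± SEM; two-tailed unpaired t test.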

U2OS cells [2] = assay: Phagophore formation, endogenous ATG12 immunofluorescence; type: cell-based, human
U2OS cells [3] = assay: Autophagic turnover, BafA1-induced LC3B-II accumulation by immunoblotting; type: cell-based, human
[4] = test system: nutrient-starved murine embryonic fibroblasts; conditions: 1 μM, ref Petherick et al., 2015; cited from earlier work
ULK1 = conditions: ref Egan et al., 2015; cited from earlier work
AMPK = assay: KinaseProfiler radiometric assay, AMPK; type: biochemical, human; conditions: selectivity profiling, 40 nM ULK-101 or 15 nM ULK-100
[5] = test system: 327 recombinant human kinases; assay: KinaseProfiler radiometric selectivity profiling, wild-type human kinase panel; type: biochemical; conditions: 326 non-ULK1 kinases; 500 nM SBI-0206965, 40 nM ULK-101, or 15 nM ULK-100
[6] = 5 μM ULK-101 co-treatment with 100 nM AZD8055, 2.5 hr

Structure (SMILES): COc1ccc(-c2ccc3c(N4CCOC[C@@H]4C)nc(N4CCOC[C@@H]4C)nc3n2)cc1CO [AZD8055, reference compound]
Increase in abundance of DFCP1-positive puncta ([1]; 100 nM AZD8055, 2.5 hr, vs vehicle): over 3 fold
ATG12-positive puncta formation (U2OS cells [2]; 100 nM AZD8055, 2.5 hr): distinct ATG12-positive puncta
Increase in BafA1-induced LC3B-II accumulation (U2OS cells [3]; 100 nM AZD8055, within 1 hr): over 2 fold

Structure (SMILES): CN1CCc2cc(Nc3ncc(C4CC4)c(NCCCNC(=O)C4CCC4)n3)ccc2C1 [MRT68921]
Effect on BafA1-induced LC3-II accumulation [4]: block BafA1-induced LC3-II accumulation

Structure (SMILES): CNC(=O)c1ccccc1Oc1nc(Nc2cc(OC)c(OC)c(OC)c2)ncc1Br [SBI-0206965]
Effect on Beclin 1 Ser15 phosphorylation in cells (ULK1): reduce Beclin 1 Ser15 phosphorylation

Structure (SMILES): CC(C)[C@H](NC(=O)c1cc(-c2cnn3cc(-c4ccc(OCCN5CCCCC5)cc4)cnc23)cs1)C(F)(F)F [ULK-100]
AMPK inhibition in vitro (AMPK): inhibited

Number of other kinases inhibited at least 75% as well as ULK1 [5]: four
Structure (SMILES): O=C(N[C@@H](C1CC1)C(F)(F)F)c1cc(-c2cnn3cc(-c4ccc(F)cc4)cnc23)cs1 [ULK-101]
AMPK inhibition in vitro (AMPK): spared
Effect on AZD8055-induced formation of DFCP1-positive structures [1, 6]: completely abrogated
Effect on AZD8055-induced ATG12-positive puncta (U2OS cells [2]; [6]): strongly suppressed
Effect on AZD8055-induced increase of BafA1-induced LC3B-II accumulation (U2OS cells [3]; 5 μM ULK-101 with 100 nM AZD8055, 3 hr): negated
